Measurements published in ChEMBL document CHEMBL4270599, “Synthesis of a 3'-C-ethynyl-β-d-ribofuranose purine nucleoside library: Discovery of C7-deazapurine analogs as potent antiproliferative nucleosides” (Eur J Med Chem, 2018).

Tests used:
SF-268 [1] = assay: Growth inhibition of human SF268 cells assessed as cell growth at 10^-8 M incubated for 48 hrs by sulforhodamine B assay relative to control; type: functional; details: SF-268, 48 h, read-out: Activity
LOX IMVI = assay: Growth inhibition of human LOXIMVI cells assessed as cell growth at 10^-8 M incubated for 48 hrs by sulforhodamine B assay relative to control; type: functional; details: read-out: Activity
OVCAR-5 = assay: Cytotoxicity against human OVCAR5 cells after 48 hrs by SRB assay; type: functional; details: OVCAR-5, 48 h
Malme-3M [2] = assay: Cytotoxicity against human MALME-3M cells after 48 hrs by SRB assay; type: functional
MDA-MB-435 = assay: Growth inhibition of human MDA-MB-435 cells assessed as cell growth at 10^-6 M incubated for 48 hrs by sulforhodamine B assay relative to control; type: functional; details: MDA-MB-435, 48 h, read-out: Activity
HT-29 [3] = assay: Growth inhibition of human HT-29 cells assessed as cell growth at 10^-4 M incubated for 48 hrs by sulforhodamine B assay relative to control; type: functional; details: HT-29, 48 h, read-out: Activity
IGROV-1 = assay: Growth inhibition of human IGROV1 cells assessed as cell growth at 10^-7 M incubated for 48 hrs by sulforhodamine B assay relative to control; type: functional; details: IGROV-1, 48 h, read-out: Activity
SF-268 [4] = assay: Growth inhibition of human SF268 cells assessed as cell growth at 10^-5 M incubated for 48 hrs by sulforhodamine B assay relative to control; type: functional; details: SF-268, 48 h, read-out: Activity
K562 = assay: Growth inhibition of human K562 cells assessed as cell growth at 10^-7 M incubated for 48 hrs by sulforhodamine B assay relative to control; type: functional; details: K562, 48 h, read-out: Activity
HCT-116 [5] = assay: Growth inhibition of human HCT116 cells assessed as cell growth at 10^-6 M incubated for 48 hrs by sulforhodamine B assay relative to control; type: functional; details: HCT-116, 48 h, read-out: Activity
RPMI-8226 [6] = assay: Growth inhibition of human RPMI8226 cells assessed as cell growth at 10^-8 M incubated for 48 hrs by sulforhodamine B assay relative to control; type: functional; details: RPMI-8226, 48 h, read-out: Activity
786-0 [7] = assay: Cytotoxicity against human 786-0 cells after 48 hrs by SRB assay; type: functional; details: 786-0, 48 h
BT-549 = assay: Growth inhibition of human BT549 cells assessed as cell growth at 10^-7 M incubated for 48 hrs by sulforhodamine B assay relative to control; type: functional; details: BT-549, 48 h, read-out: Activity
Malme-3M [8] = assay: Growth inhibition of human MALME-3M cells assessed as cell growth at 10^-5 M incubated for 48 hrs by sulforhodamine B assay relative to control; type: functional; details: read-out: Activity
U-251 = assay: Growth inhibition of human U251 cells assessed as cell growth at 10^-4 M incubated for 48 hrs by sulforhodamine B assay relative to control; type: functional; details: U-251, 48 h, read-out: Activity
786-0 [9] = assay: Growth inhibition of human 786-0 cells assessed as cell growth at 10^-7 M incubated for 48 hrs by sulforhodamine B assay relative to control; type: functional; details: 786-0, 48 h, read-out: Activity
T47D = assay: Cytotoxicity against human T47D cells after 48 hrs by SRB assay; type: functional
RPMI-8226 [10] = assay: Cytotoxicity against human RPMI8226 cells after 48 hrs by SRB assay; type: functional; details: RPMI-8226, 48 h
HUVEC = assay: Antiproliferative activity against HUVEC cells after 4 days by Coulter counter method; type: cell-based; details: Homo sapiens, 96 h
In short: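 Primary HUVEC, primary HMVEC-d and the HMEC-1 line seeded at 20,000 cells/well in gelatin-coated plates in EC growth medium (EGM2). After overnight incubation, 5-fold compound dilutions added. Cells proliferated four days with compound, then trypsinized and counted by Coulter counter to derive IC₅₀.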

HCC 2998 = assay: Growth inhibition of human HCC2998 cells assessed as cell growth at 10^-7 M incubated for 48 hrs by sulforhodamine B assay relative to control; type: functional; details: HCC 2998, 48 h, read-out: Activity
ACHN = assay: Growth inhibition of human ACHN cells assessed as cell growth at 10^-6 M incubated for 48 hrs by sulforhodamine B assay relative to control; type: functional; details: read-out: Activity
SN12C = assay: Growth inhibition of human SN12C cells assessed as cell growth at 10^-6 M incubated for 48 hrs by sulforhodamine B assay relative to control; type: functional; details: read-out: Activity
HT-29 [11] = assay: Growth inhibition of human HT-29 cells assessed as cell growth at 10^-8 M incubated for 48 hrs by sulforhodamine B assay relative to control; type: functional; details: HT-29, 48 h, read-out: Activity
SF-295 = assay: Cytotoxicity against human SF295 cells after 48 hrs by SRB assay; type: functional; details: SF-295, 48 h
OVCAR-8 = assay: Growth inhibition of human OVCAR8 cells assessed as cell growth at 10^-7 M incubated for 48 hrs by sulforhodamine B assay relative to control; type: functional; details: OVCAR-8, 48 h, read-out: Activity
HL-60(TB) [12] = assay: Growth inhibition of human HL-60(TB) cells assessed as cell growth at 10^-6 M incubated for 48 hrs by sulforhodamine B assay relative to control; type: functional; details: HL-60, 48 h, read-out: Activity
Hs-578T = assay: Growth inhibition of human Hs 578T cells assessed as cell growth at 10^-8 M incubated for 48 hrs by sulforhodamine B assay relative to control; type: functional; details: read-out: Activity
NCI-H23 = assay: Growth inhibition of human NCI-H23 cells assessed as cell growth at 10^-6 M incubated for 48 hrs by sulforhodamine B assay relative to control; type: functional; details: NCI-H23, 48 h, read-out: Activity
KM12 = assay: Growth inhibition of human KM12 cells assessed as cell growth at 10^-4 M incubated for 48 hrs by sulforhodamine B assay relative to control; type: functional; details: KM12, 48 h, read-out: Activity
SR = assay: Cytotoxicity against human SR cells after 48 hrs by SRB assay; type: functional
HCT-116 [13] = assay: Growth inhibition of human HCT116 cells assessed as cell growth at 10^-7 M incubated for 48 hrs by sulforhodamine B assay relative to control; type: functional; details: HCT-116, 48 h, read-out: Activity
HL-60(TB) [14] = assay: Growth inhibition of human HL-60(TB) cells assessed as cell growth at 10^-8 M incubated for 48 hrs by sulforhodamine B assay relative to control; type: functional; details: HL-60, 48 h, read-out: Activity
[15] = read-out: LC50 (the source's name)
[16] = read-out: pLC50 (the source's name) (converted)

Question: For `C#C[C@@]1(O)[C@@H](CO)O[C@@H](n2cc(F)c3c(N)ncnc32)[C@@H]1O`, which growth at 0.01 µM (SF-268 [1]) is on record?
Answer: The growth at 0.01 µM was 100%.

Question: What about the growth at 0.01 µM (LOX IMVI) of the same compound?
Answer: Its growth at 0.01 µM is 96%.

Question: What about the CC50 (OVCAR-5; [15]) of the same compound?
Answer: Its CC50 is > 100 µM.

Question: What about the TGI (OVCAR-5; read-out: TGI) of the same compound?
Answer: Its TGI is > 100 µM.

Question: What about the GI50 (OVCAR-5; read-out: pGI50 (converted)) of the same compound?
Answer: The GI50 was 1780 nM.

Question: And the TGI (OVCAR-5; read-out: pTGI (converted))?
Answer: The TGI was > 100 µM.

Question: And the TGI (Malme-3M [2]; read-out: TGI)?
Answer: The TGI was 1810 nM.

Question: What about the GI50 (Malme-3M [2]; read-out: pGI50 (converted)) of the same compound?
Answer: The GI50 was 363 nM.

Question: And the CC50 (Malme-3M [2]; [16])?
Answer: Its CC50 is > 100 µM.

Question: What about the TGI (Malme-3M [2]; read-out: pTGI (converted)) of the same compound?
Answer: Its TGI is 1820 nM.

Question: What about the growth at 1 µM (MDA-MB-435) of the same compound?
Answer: The growth at 1 µM was 28%.

Question: What about the growth at 100 µM (HT-29 [3]) of the same compound?
Answer: Its growth at 100 µM is 2%.

Question: And the growth at 0.1 µM (IGROV-1)?
Answer: The growth at 0.1 µM was 96%.

Question: And the growth at 10 µM (SF-268 [4])?
Answer: The growth at 10 µM was 7%.

Question: And the growth at 0.1 µM (K562)?
Answer: The growth at 0.1 µM was 78%.

Question: What about the growth at 1 µM (HCT-116 [5]) of the same compound?
Answer: The growth at 1 µM was 4%.

Question: What about the growth at 0.01 µM (RPMI-8226 [6]) of the same compound?
Answer: Its growth at 0.01 µM is 94%.

Question: And the TGI (786-0 [7]; read-out: TGI)?
Answer: Its TGI is 2840 nM.

Question: What about the GI50 (786-0 [7]; read-out: pGI50 (converted)) of the same compound?
Answer: Its GI50 is 708 nM.

Question: What about the TGI (786-0 [7]; read-out: pTGI (converted)) of the same compound?
Answer: Its TGI is 2820 nM.

Question: What about the growth at 0.1 µM (BT-549) of the same compound?
Answer: The growth at 0.1 µM was 107%.

Question: What about the growth at 10 µM (Malme-3M [8]) of the same compound?
Answer: The growth at 10 µM was -34%.

Question: And the growth at 100 µM (U-251)?
Answer: The growth at 100 µM was -18%.

Question: And the growth at 0.1 µM (786-0 [9])?
Answer: Its growth at 0.1 µM is 87%.

Question: What about the TGI (T47D; read-out: TGI) of the same compound?
Answer: Its TGI is 770 nM.

Question: What about the GI50 (T47D; read-out: pGI50 (converted)) of the same compound?
Answer: The GI50 was 214 nM.

Question: And the CC50 (T47D; [16])?
Answer: Its CC50 is 20 µM.

Question: What about the TGI (T47D; read-out: pTGI (converted)) of the same compound?
Answer: The TGI was 776 nM.

Question: And the CC50 (RPMI-8226 [10]; [15])?
Answer: The CC50 was > 100 µM.

Question: What about the TGI (RPMI-8226 [10]; read-out: TGI) of the same compound?
Answer: Its TGI is 1980 nM.

Question: And the GI50 (RPMI-8226 [10]; read-out: pGI50 (converted))?
Answer: Its GI50 is 219 nM.

Question: And the TGI (RPMI-8226 [10]; read-out: pTGI (converted))?
Answer: The TGI was 2000 nM.

Question: And the IC50 (HUVEC)?
Answer: Its IC50 is 67 nM.

Question: And the growth at 0.1 µM (HCC 2998)?
Answer: The growth at 0.1 µM was 97%.

Question: And the growth at 1 µM (ACHN)?
Answer: Its growth at 1 µM is 9%.

Question: And the growth at 1 µM (SN12C)?
Answer: Its growth at 1 µM is 17%.

Question: And the growth at 0.01 µM (HT-29 [11])?
Answer: The growth at 0.01 µM was 96%.

Question: And the TGI (SF-295; read-out: TGI)?
Answer: The TGI was 2330 nM.

Question: What about the GI50 (SF-295; read-out: pGI50 (converted)) of the same compound?
Answer: The GI50 was 646 nM.

Question: What about the CC50 (SF-295; [16]) of the same compound?
Answer: Its CC50 is 6.76 µM.

Question: What about the TGI (SF-295; read-out: pTGI (converted)) of the same compound?
Answer: Its TGI is 2340 nM.

Question: What about the growth at 0.1 µM (OVCAR-8) of the same compound?
Answer: The growth at 0.1 µM was 74%.

Question: And the growth at 1 µM (HL-60(TB) [12])?
Answer: The growth at 1 µM was 20%.

Question: What about the growth at 0.01 µM (Hs-578T) of the same compound?
Answer: The growth at 0.01 µM was 92%.

Question: What about the growth at 1 µM (NCI-H23) of the same compound?
Answer: The growth at 1 µM was 22%.

Question: What about the growth at 100 µM (KM12) of the same compound?
Answer: Its growth at 100 µM is -10%.

Question: What about the CC50 (SR; [15]) of the same compound?
Answer: Its CC50 is > 100 µM.

Question: What about the TGI (SR; read-out: TGI) of the same compound?
Answer: The TGI was > 100 µM.

Question: What about the GI50 (SR; read-out: pGI50 (converted)) of the same compound?
Answer: The GI50 was 186 nM.

Question: What about the TGI (SR; read-out: pTGI) of the same compound?
Answer: Its TGI is > 100 µM.

Question: And the growth at 0.1 µM (HCT-116 [13])?
Answer: Its growth at 0.1 µM is 60%.

Question: And the growth at 0.01 µM (HL-60(TB) [14])?
Answer: Its growth at 0.01 µM is 93%.
